From PubChem BioAssay
Hits are enriched below; roughly 4% of the tested compounds scored in any of these assays.
FGF22 binding-1: shifts melting point of recombinant human FGF22; AID 651658; Q9HCT0; activity (Tm shift, normalised), % at 9.99 µM; recombinant FGF22 thermal shift, SYPRO orange fluorescence; percent of sucrose octasulfate shift, DMSO zero; 1.5% of 340,000 active;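 active = mean Tm shift, scaled 0 neutral to 100 positive control, at about 1.3% or above, every replicate too, limit read from the data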
Target sequence (Q9HCT0 whole entry, looked up): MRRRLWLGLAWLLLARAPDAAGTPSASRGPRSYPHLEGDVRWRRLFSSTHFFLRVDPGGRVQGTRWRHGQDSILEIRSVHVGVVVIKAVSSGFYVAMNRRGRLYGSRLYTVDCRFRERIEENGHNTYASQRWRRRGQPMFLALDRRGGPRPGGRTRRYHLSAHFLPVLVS
E-sel inducer: E-selectin induction on HUVECs | P16581 | HUVEC E-selectin immunofluorescence imaging; normalized: neutral wells 0, TNF-alpha wells 100 | activation, % at 7.58 µM | 0.37% of 260,000 active;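 active = mean E-selectin-positive cell signal at least 10% of the positive control, reached in at least 60% of replicates, without over 20% cell loss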
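Test system: HUVEC | Signal: Immunofluorescence imaging | Read-out: Percent E-selectin-positive cells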
Ecoli rRNA inh: inhibitors of bacterial rRNA selective over humanized ribosomes | E. coli WT GFP vs humanized-ribosome RFP mutants, fluorescence, 24 h; active compounds read low; DMSO median 0, no signal -100 | GFP signal change (wild-type ribosome), % (concentration not given with the values) | 1.6% of 350,000 active;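 active = significant combined selectivity score with lowered wild-type GFP, culture density cut under 30%, mutant RFP and density less affected; inactive = any of these conditions unmet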
SIRT5 inh: blocks human SIRT5 desuccinylation of peptide. Q9NXA8. Purified SirT5, succinyl-peptide AMC, trypsin-coupled fluorescence. inhibition, % at 15 µM. 1.1% of 330,000 active; in the data active = inhibition above about 15%
Target sequence (Q9NXA8 whole entry, looked up): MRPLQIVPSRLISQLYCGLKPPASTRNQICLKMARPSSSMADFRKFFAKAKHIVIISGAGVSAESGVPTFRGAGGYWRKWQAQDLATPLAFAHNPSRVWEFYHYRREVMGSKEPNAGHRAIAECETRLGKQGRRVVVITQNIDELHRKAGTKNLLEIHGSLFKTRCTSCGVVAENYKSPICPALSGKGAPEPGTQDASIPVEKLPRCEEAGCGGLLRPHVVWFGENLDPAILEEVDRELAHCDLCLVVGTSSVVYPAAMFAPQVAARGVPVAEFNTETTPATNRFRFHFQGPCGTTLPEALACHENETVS
FN deposition inh: fibronectin deposition inhibition. 0.086% of 350,000 active. AH1F fibroblasts, Alexa488-fibronectin deposition fluorescence, overnight. inhibition, % at 12.6 µM;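 active = mean inhibition across replicates of 30% or more, regardless of how many single replicates reach that level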
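Assay system: AH1F fibroblasts / Quantity: 10000 cells per well / Medium: DMEM plus 2% serum, read in PBS / Reagent: labelled fibronectin 24 nM / Dosing: single dose, pinned / Times: 1 h cell attachment, overnight exposure to compound and label / Signal: fluorescence, ex 485 nm, em 525 nm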
C2C12 statin: suppressors of simvastatin-induced myotoxicity in C2C12 myotubes. ATP luminescence, 48 h; scaled: DMSO 0, geranylgeraniol control 100. rescue of ATP level, % at 7.49 µM. 0.78% of 330,000 active. AID 602340;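 active = mean ATP rescue above about 67%, or every replicate alone reaching that limit, limit read from the data, passing the limit was not always enough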;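 also: myotubes were challenged with 10 µM simvastatin during compound exposure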
FGF22 binding-2: FGF22 (human) binding in thermal shift. shares compounds with FGF22 binding-1. recombinant FGF22 thermal shift, SYPRO orange fluorescence. thermal shift activity, °C (ΔTm) at 38 µM. 2% of 1,000 active;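 active = fitted rise in melting shift crosses a set limit at or below the top valid dose tested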
TSA no protein: counter-screen for FGF22 binders: compound-only thermal shift, no protein; AID 743019; 2% of 1,000 active; AC50, µM (titrated, usually from 38 µM); shares compounds with FGF22 binding-1; compound-only SYPRO orange thermal shift counter-screen;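 active = rising signal whose fitted curve reaches the 0.54 level within the top valid dose, showing a melting point, actives reach about 13 µM in these data; inactive = the rest, including activity in the opposite direction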; also: value is where the raw curve crosses a fixed level and not half-maximal
Hits are given with their value; - = inactive; . = no result shown.

SMILES	FGF22 binding-1	E-sel inducer	Ecoli rRNA inh	SIRT5 inh	FN deposition inh	C2C12 statin	FGF22 binding-2	TSA no protein
NNC(=O)CSCc1nc(-c2ccccc2)cs1	-	.	.	-	-	.	.	.
Nc1nc(CSc2ccccc2)nc(N2CCCCC2)n1	-	-	-	-	-	-	.	.
CCOC(=O)c1nn(-c2ccc(C)cc2)c(=O)c2c(N)scc12	.	.	.	.	.	-	.	.
CC(C)NC(=O)N1C[C@@H]2[C@H](c3ccccc31)[C@@H](CO)N2Cc1ccccn1	15	-	-	-	.	-	-	-
CO[C@@H]1CN(C)C(=O)c2cc(NC(=O)C3CCCC3)ccc2OC[C@H](C)N(CCC(F)(F)F)C[C@H]1C	9.3	-	-	-	-	-	-	-
OC[C@@H]1[C@H](c2ccc(-c3ccc(F)cc3)cc2)[C@@H]2CN(CCC(F)(F)F)CCCCN12	-	-	-	-	.	.	.	.
Cc1ccccc1S(=O)(=O)NCC[C@@H]1CC[C@@H](NC(=O)C2CCCCC2)[C@H](CO)O1	-	-	-	-	-	-	.	.
C[C@@H]1CN([C@H](C)CO)C(=O)c2cc(NS(=O)(=O)c3ccccc3)ccc2O[C@@H]1CN(C)C(=O)Nc1ccc(C(F)(F)F)cc1	.	-	-	.	-	-	.	.
CC(=O)c1ccc(OCCCC(=O)Nc2ccc(S(=O)(=O)N3CCOCC3)cc2)cc1	1.9	-	-	-	-	-	-	-
CCCNC(=O)Nc1ccc2c(c1)C(=O)N(C)C[C@H](OC)[C@@H](C)CN(C(=O)c1ccccc1F)[C@H](C)CO2	1.7	-	-	-	-	-	-	-
N#CCSc1n[nH]c2nc3c(c(=O)n12)C1(CCCCC1)Cc1ccccc1-3	1.9	-	-	-	-	-	-	-
C[C@@H]1CN([C@@H](C)CO)S(=O)(=O)c2ccc(-c3ccncc3)cc2O[C@@H]1CN(C)C(=O)Nc1ccc(C(F)(F)F)cc1	1.5	-	-	-	-	-	-	-
CN1C(=O)c2cc(NC(=O)Cc3ccccc3)ccc2OC[C@@H]2O[C@H](CC(=O)O)CC[C@H]21	1.4	-	-	-	-	-	-	-
COc1cc(/C=N/NC(=O)CCn2c3ccccc3c3ccccc32)ccc1O	2.1	.	-	-	.	-	-	13µM
O=C(N/N=C/c1cccc(O)c1)c1cc(-c2ccc3c(c2)OCO3)n[nH]1	1.9	-	-	-	-	.	-	-
O=Cc1cc(OCc2ccccc2)ccc1[B-](F)(F)F	1.5	-	-	-	-	-	-	-
CCC(=O)N1CC2(C1)[C@H](c1ccc(-c3cccc(C)c3)cc1)[C@@H](CO)N2S(C)(=O)=O	4.5	-	-	-	-	.	-	-
C[C@H](CO)N1C[C@H](C)[C@@H](CN(C)S(=O)(=O)c2ccccc2)Oc2c(NC(=O)C3CC3)cccc2C1=O	2.6	-	-	-	-	-	-	-
C[C@@H]1CN([C@@H](C)CO)C(=O)c2cccc(NS(=O)(=O)c3ccccc3)c2O[C@H]1CN(C)C(=O)Nc1ccc2c(c1)OCO2	-	-	-	-	.	-	.	.
COc1ccc(S(=O)(=O)N[C@H]2CC[C@H](CC(=O)N3CCc4ccccc4C3)O[C@@H]2CO)cc1	17	-	-	-	.	-	-	-
CCC(=O)n1nc(-c2ccccc2)nc1NCc1ccccc1	.	.	-	-	-	-	.	.
COc1cc(NS(=O)(=O)c2ccc(NS(=O)(=O)c3ccc(C)cc3)cc2)nc(OC)n1	3.1	.	-	-	-	-	-	-
COc1ccc2c3c(n(C)c2c1)[C@@H](CO)N(C(=O)CC1CC1)CC31CN(C(=O)C2CC2)C1	-	-	-	.	.	.	.	.
O=C(C[C@@H]1CC[C@H]2[C@@H](COC[C@@H](O)CN2Cc2cccc(C(F)(F)F)c2)O1)NCc1ccncc1	14	-	-	-	-	-	-	-
Cc1nc2c(C)cccc2cc1C(=O)N/N=C/c1ccc(O)cc1	2.2	-	-	-	-	.	-	-
SMILES	FGF22 binding-1	E-sel inducer	Ecoli rRNA inh	SIRT5 inh	FN deposition inh	C2C12 statin	FGF22 binding-2	TSA no protein
C[C@@H]1CN([C@@H](C)CO)C(=O)c2cccc(N(C)C)c2O[C@H]1CN(C)Cc1ccc(C(=O)O)cc1	2.7	-	-	-	-	-	-	-
O=C(c1ccccc1)c1ccc(OCC(O)CN2CCCCC2)cc1 (stereo not given)	.	.	.	.	-	.	.	.
O=C(/C=C/c1ccccc1)N(Cc1cccs1)C1CCS(=O)(=O)C1 (stereo not given)	-	-	-	-	-	-	.	.
CC(C)c1ccc(NC(=O)CN2C(=O)NC(Cc3c[nH]c4ccccc34)C2=O)cc1 (stereo not given)	-	.	-	-	-	-	.	.
C[C@@H]1CN([C@H](C)CO)C(=O)c2cc(NS(=O)(=O)c3ccccc3)ccc2O[C@@H]1CN(C)Cc1ccccc1	-	-	-	-	.	-	.	.
O=C1NC[C@@H](CCCCN2C[C@H](Cc3ccccc3)N(CC3CCCCC3)C(=O)C2=O)N(CCc2ccc(O)cc2)C1=O	-	-	-	-	.	.	.	.
COC(=O)COc1cc(OCC(=O)OC)c2c(C)c(Cl)c(=O)oc2c1	.	-	.	.	-	.	.	.
C=CCn1c(SCn2nnc3ccccc3c2=O)nnc1-c1ccc(Br)cc1	.	.	.	.	-	-	.	.
N/C(=N\OCC(=O)Nc1ccc(F)c(Cl)c1)c1ccccc1	1.6	-	.	-	-	-	-	-
CCCNC(=O)N1CC2(CN(C)C2)c2c([nH]c3cc(OC)ccc23)[C@@H]1CO	.	-	-	.	.	.	.	.
O=[N+]([O-])c1ccc(N2CCN(CCOc3nonc3-c3ccccc3)CC2)c(Cl)c1	-	.	-	-	.	-	.	.
CC1(C)CC[C@]2(C(=O)O[C@@H]3O[C@H](CO)[C@@H](O)[C@H](O)[C@H]3O)CC[C@]3(C)C(=CCC4[C@@]5(C)CC[C@H](O[C@@H]6O[C@H](C(=O)O)[C@@H](O[C@H]7OC[C@@H](O)[C@@H](O)[C@@H]7O)[C@H](O)[C@H]6O)C(C)(C)C5CC[C@]43C)[C@@H]2C1 (stereo not given in full)	-	-	-	.	-	-	.	.
COc1ccc(C(=O)Nc2nc(CC(=O)NCCc3ccccc3)cs2)cc1	2.2	-	-	-	-	.	-	-
Oc1ccc(N2CCN(c3nc(-c4cccs4)nc4ccccc34)CC2)cc1	-	-	-	-	-	-	.	.
COc1cccc(NC(=O)Nc2ccc3c(c2)C(=O)N(C)[C@@H]2CC[C@@H](CC(=O)O)O[C@H]2CO3)c1	-	-	-	.	-	-	.	.
